Test results as given in ChEMBL document CHEMBL1147577, “Design, synthesis, and SAR of anthranilamide-based factor Xa inhibitors incorporating substituted biphenyl P4 motifs” (Bioorg Med Chem Lett, 2004).

Legend:
Coagulation factor X [1] = target: T1, Coagulation factor X (Homo sapiens, UniProt P00742); test: Inhibitory concentration against coagulation factor Xa.
Coagulation factor X [2] = target: T1, Coagulation factor X; test: Concentration required to double the lag time of maximum thrombin generation in human plasma-based thrombin generation assay.; format: functional, cell-free
Summary of the method: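 Human plasma treated with reptilase, mixed with inhibitor serially diluted from DMSO stock, then chromogenic substrate H-b-Ala-Gly-Arg-p-nitroanilide and CaCl2. Thrombin generation started with 640 pmol/L recombinant tissue factor. Absorbance at 405 nm followed at 37 °C for 22 min. Reported as 2XTG, the inhibitor concentration that doubles the time to maximum thrombin generation.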

Coagulation factor X [3] = target: T1, Coagulation factor X; test: Inhibition of Coagulation factor X
[4] = Oral bioavailability in rat; format: ADME, organism-based; conditions: in vivo
Summary of the method: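 Sprague–Dawley rats given 6 mg/kg orally, with oral bioavailability calculated.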

[5] = target: Tissue-type plasminogen activator (Homo sapiens, UniProt P00750); test: Inhibitory activity against tissue type plasminogen activator was determined
[6] = target: Vitamin K-dependent protein C (Homo sapiens, UniProt P04070); test: Inhibitory activity against activated protein C was determined
Serine protease 1 = Serine protease 1 (Homo sapiens, UniProt P07477); test: Inhibitory concentration against trypsin was determined
[7] = target: Plasminogen (Homo sapiens) (UniProt P00747); test: Inhibitory activity against plasmin was determined
Kallikrein-1 = Kallikrein-1 (Homo sapiens, UniProt P06870); test: Inhibitory activity against kallikrein was determined
Sequence of Kallikrein-1 (P06870 whole entry): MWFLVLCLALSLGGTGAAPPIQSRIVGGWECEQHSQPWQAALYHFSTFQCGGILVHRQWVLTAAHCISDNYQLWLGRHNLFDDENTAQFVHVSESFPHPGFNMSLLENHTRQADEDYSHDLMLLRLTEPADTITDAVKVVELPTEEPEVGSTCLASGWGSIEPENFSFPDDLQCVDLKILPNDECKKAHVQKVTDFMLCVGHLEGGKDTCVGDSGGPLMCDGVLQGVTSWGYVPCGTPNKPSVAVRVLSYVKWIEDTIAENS

T1 sequence (P00742 41-179 limits assumed): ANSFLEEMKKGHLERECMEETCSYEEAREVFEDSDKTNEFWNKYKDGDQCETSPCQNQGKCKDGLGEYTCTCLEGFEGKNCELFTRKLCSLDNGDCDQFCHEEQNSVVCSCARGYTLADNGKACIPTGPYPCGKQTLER
T1 sequence (P00742 235-488 limits assumed): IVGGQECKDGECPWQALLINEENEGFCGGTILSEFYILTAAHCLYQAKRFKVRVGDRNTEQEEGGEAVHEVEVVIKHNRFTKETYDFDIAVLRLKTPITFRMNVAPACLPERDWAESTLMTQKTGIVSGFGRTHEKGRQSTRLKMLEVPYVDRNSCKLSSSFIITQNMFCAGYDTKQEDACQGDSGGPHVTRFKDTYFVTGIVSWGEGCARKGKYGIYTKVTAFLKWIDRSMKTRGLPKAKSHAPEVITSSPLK
Sequence of Serine protease 1 (P07477 whole entry): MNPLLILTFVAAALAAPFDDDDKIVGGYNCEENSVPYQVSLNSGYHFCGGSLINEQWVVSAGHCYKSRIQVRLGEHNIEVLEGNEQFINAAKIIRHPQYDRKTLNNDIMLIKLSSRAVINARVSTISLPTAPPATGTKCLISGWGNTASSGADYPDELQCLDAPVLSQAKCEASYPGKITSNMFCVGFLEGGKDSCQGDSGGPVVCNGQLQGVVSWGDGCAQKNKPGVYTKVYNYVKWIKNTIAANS
Sequence of Tissue-type plasminogen activator (P00750 whole entry): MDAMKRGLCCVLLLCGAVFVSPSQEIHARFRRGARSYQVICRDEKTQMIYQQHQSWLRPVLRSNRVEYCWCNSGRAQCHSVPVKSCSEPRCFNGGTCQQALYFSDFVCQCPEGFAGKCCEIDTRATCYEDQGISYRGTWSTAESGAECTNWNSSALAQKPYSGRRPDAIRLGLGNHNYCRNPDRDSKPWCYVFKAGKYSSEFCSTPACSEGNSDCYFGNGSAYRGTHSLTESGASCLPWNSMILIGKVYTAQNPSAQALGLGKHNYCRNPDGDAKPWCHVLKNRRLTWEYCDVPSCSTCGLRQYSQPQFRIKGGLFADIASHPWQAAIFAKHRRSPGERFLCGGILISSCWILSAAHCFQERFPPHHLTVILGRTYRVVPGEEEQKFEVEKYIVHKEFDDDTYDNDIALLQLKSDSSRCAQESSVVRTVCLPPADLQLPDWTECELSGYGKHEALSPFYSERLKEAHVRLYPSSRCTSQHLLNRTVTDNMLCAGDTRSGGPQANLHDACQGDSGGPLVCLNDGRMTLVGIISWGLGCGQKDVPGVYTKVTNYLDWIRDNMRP
Sequence of Plasminogen (Homo sapiens) (P00747 whole entry, looked up): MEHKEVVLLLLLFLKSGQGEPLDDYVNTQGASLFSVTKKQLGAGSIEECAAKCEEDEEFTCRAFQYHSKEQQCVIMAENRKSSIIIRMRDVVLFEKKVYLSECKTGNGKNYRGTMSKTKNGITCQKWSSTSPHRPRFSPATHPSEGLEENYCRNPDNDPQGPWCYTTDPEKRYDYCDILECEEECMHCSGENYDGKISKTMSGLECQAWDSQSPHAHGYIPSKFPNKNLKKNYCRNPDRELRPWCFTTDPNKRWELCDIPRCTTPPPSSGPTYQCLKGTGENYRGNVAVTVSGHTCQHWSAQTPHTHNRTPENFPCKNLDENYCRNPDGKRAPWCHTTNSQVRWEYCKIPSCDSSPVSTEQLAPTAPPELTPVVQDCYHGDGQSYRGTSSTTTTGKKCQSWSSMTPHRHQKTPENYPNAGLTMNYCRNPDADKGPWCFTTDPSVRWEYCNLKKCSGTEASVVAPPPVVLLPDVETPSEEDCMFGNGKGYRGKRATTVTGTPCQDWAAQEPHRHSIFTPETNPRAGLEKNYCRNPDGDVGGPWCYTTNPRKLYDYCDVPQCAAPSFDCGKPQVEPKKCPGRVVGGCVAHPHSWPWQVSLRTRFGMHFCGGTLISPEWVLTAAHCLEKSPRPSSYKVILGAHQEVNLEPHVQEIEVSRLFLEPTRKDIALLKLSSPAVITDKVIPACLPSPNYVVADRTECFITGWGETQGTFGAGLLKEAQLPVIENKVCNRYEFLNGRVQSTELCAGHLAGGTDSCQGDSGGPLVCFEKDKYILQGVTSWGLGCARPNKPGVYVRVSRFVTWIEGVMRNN
Sequence of Vitamin K-dependent protein C (P04070 43-197 limits assumed): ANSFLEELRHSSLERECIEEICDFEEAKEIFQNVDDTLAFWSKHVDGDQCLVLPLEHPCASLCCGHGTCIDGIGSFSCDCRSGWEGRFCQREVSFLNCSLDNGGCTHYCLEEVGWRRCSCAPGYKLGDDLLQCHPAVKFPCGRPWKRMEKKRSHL
Sequence of Vitamin K-dependent protein C (P04070 212-461 limits assumed): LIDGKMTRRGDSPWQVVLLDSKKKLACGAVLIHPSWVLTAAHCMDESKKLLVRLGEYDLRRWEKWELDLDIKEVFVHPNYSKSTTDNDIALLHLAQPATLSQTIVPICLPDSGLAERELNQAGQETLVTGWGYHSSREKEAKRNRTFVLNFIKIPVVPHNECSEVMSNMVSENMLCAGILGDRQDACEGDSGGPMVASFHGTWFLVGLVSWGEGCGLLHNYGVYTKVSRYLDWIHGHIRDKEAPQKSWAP

| SMILES | IC50 (Coagulation factor X [1]) [nM] | Activity (Coagulation factor X [2]) [µM] | also measured |
| --- | --- | --- | --- |
| CN(C)C(=N)c1ccccc1-c1ccc(C(=O)Nc2ccc(Cl)cc2C(=O)Nc2ccc(Cl)cn2)cc1 | 0.2 | 1.4 | Ki (Coagulation factor X [3]): 0.1 nM |
| CN(C)C(=N)c1cccc(-c2ccc(C(=O)Nc3ccc(Cl)cc3C(=O)Nc3ccc(Cl)cn3)cc2)c1 | 2 | > 5 | Ki (Coagulation factor X [3]): 1 nM |
| O=C(Nc1ccc(Cl)cc1C(=O)Nc1ccc(Cl)cn1)c1ccc(-c2cccc(N3CCCNCC3)c2)cc1 | 32 |  |  |
| NS(=O)(=O)c1ccccc1-c1ccc(C(=O)NCCC(=O)Nc2ccc(Br)cn2)cc1 | 12 |  |  |
| CC(=N)NCc1ccccc1-c1ccc(C(=O)Nc2ccc(Cl)cc2C(=O)Nc2ccc(Cl)cn2)cc1 |  | > 5 |  |
| NCc1ccccc1-c1ccc(C(=O)Nc2ccccc2C(=O)Nc2ccc(Cl)cn2)cc1 | 67 |  |  |
| CNc1cccc(-c2ccc(C(=O)Nc3ccc(Cl)cc3C(=O)Nc3ccc(Cl)cn3)cc2)c1 | 2.3 |  |  |
| NS(=O)(=O)c1ccccc1-c1ccc(C(=O)Nc2ccccc2C(=O)Nc2ccc(Br)cn2)cc1 | 3.4 | > 5 | IC50 [5]: > 10000 nM; IC50 [6]: > 10000 nM; IC50 (Serine protease 1): > 10000 nM; IC50 [7]: > 10000 nM; IC50 (Kallikrein-1): 2100 nM |
| N=C(N)NCc1cccc(-c2ccc(C(=O)Nc3ccc(Cl)cc3C(=O)Nc3ccc(Cl)cn3)cc2)c1 | 9.5 | > 5 | bioavailability [4]: < 1% |
| CNc1ccccc1-c1ccc(C(=O)Nc2ccc(Cl)cc2C(=O)Nc2ccc(Cl)cn2)cc1 | 4.1 |  |  |
| O=C(Nc1ccc(Cl)cc1C(=O)Nc1ccc(Cl)cn1)c1ccc(-c2cccc(N3CCC(O)CC3)c2)cc1 | 7 |  |  |
| Nc1ccc(C(=O)Nc2ccc(Br)cn2)c(NC(=O)c2ccc(-c3ccccc3S(N)(=O)=O)cc2)c1 | 6.2 | > 5 |  |
| Nc1ccc(NC(=O)c2ccc(-c3ccccc3S(N)(=O)=O)cc2)c(C(=O)Nc2ccc(Br)cn2)c1 | 4.6 | 2.8 |  |
| NS(=O)(=O)c1ccccc1-c1ccc(C(=O)Nc2cccnc2C(=O)Nc2ccc(Cl)cn2)cc1 | 26 | > 5 |  |
| NS(=O)(=O)c1ccccc1-c1ccc(C(=O)Nc2ccccc2C(=O)Nc2ccc(Cl)cn2)cc1 | 6.7 | > 5 |  |
| Nc1ccc(NC(=O)c2ccc(-c3ccccc3S(N)(=O)=O)cc2)c(C(=O)Nc2ccc(Cl)cn2)c1 | 6.7 | 3 |  |
| CN1CCCN(c2cccc(-c3ccc(C(=O)Nc4ccc(Cl)cc4C(=O)Nc4ccc(Cl)cn4)cc3)c2)CC1 | 22 |  |  |
| O=C(Nc1ccc(Cl)cc1C(=O)Nc1ccc(Cl)cn1)c1ccc(-c2ccccc2N2CCC(O)CC2)cc1 | 1 | > 5 | bioavailability [4]: 32%; Ki (Coagulation factor X [3]): 0.2 nM |
| O=C(Nc1ccc(Cl)cc1C(=O)Nc1ccc(Cl)cn1)c1ccc(-c2ccccc2N2CCCC2)cc1 | 2.8 |  |  |
| CN1CCN(c2cccc(-c3ccc(C(=O)Nc4ccc(Cl)cc4C(=O)Nc4ccc(Cl)cn4)cc3)c2)CC1 | 23 |  |  |

Second part, led by results:

| IC50 (Coagulation factor X [1]) [nM] | Activity (Coagulation factor X [2]) [µM] | SMILES | also measured |
| --- | --- | --- | --- |
| 4.1 |  | O=C(Nc1ccc(Cl)cc1C(=O)Nc1ccc(Cl)cn1)c1ccc(-c2ccccc2N2CCOCC2)cc1 |  |
| 74 |  | O=C(Nc1ccc(Cl)cc1C(=O)Nc1ccc(Cl)cn1)c1ccc(-c2cccc(N3CCOCC3)c2)cc1 |  |
| 16 |  | O=C(Nc1ccc(Cl)cc1C(=O)Nc1ccc(Cl)cn1)c1ccc(-c2cccc(N3CCCCC3)c2)cc1 |  |
| 3.1 | > 5 | CN1CCCN(c2ccccc2-c2ccc(C(=O)Nc3ccc(Cl)cc3C(=O)Nc3ccc(Cl)cn3)cc2)CC1 | Ki (Coagulation factor X [3]): 0.8 nM |
| 3.5 |  | CN(C)c1cccc(-c2ccc(C(=O)Nc3ccc(Cl)cc3C(=O)Nc3ccc(Cl)cn3)cc2)c1 |  |
| 1.6 | > 5 | N=C(N)c1cccc(-c2ccc(C(=O)Nc3ccc(Cl)cc3C(=O)Nc3ccc(Cl)cn3)cc2)c1 | bioavailability [4]: < 1%; Ki (Coagulation factor X [3]): 0.7 nM |
| 1550 |  | CN1CCN(c2ccc(NC(=O)c3ccc(-c4ccccc4S(N)(=O)=O)cc3)c(C(=O)Nc3ccc(Br)cn3)c2)CC1 |  |
| 18 | 2.2 | NS(=O)(=O)c1ccccc1-c1ccc(C(=O)Nc2ccncc2C(=O)Nc2ccc(Cl)cn2)cc1 |  |
|  | > 5 | N=C(N)NCc1ccccc1-c1ccc(C(=O)Nc2ccc(Cl)cc2C(=O)Nc2ccc(Cl)cn2)cc1 |  |
| 3.5 | > 5 | CN1CCN(c2ccccc2-c2ccc(C(=O)Nc3ccc(Cl)cc3C(=O)Nc3ccc(Cl)cn3)cc2)CC1 | Ki (Coagulation factor X [3]): 0.9 nM |
| 0.7 |  | CC(N)=NCc1ccccc1-c1ccc(C(=O)Nc2ccc(Cl)cc2C(=O)Nc2ccc(Cl)cn2)cc1 | bioavailability [4]: < 1%; Ki (Coagulation factor X [3]): 0.1 nM |
|  | > 5 | Nc1ccccc1-c1ccc(C(=O)Nc2ccc(Cl)cc2C(=O)Nc2ccc(Cl)cn2)cc1 | Ki (Coagulation factor X [3]): 0.2 nM |
| 370 |  | CC(=O)Nc1ccc(NC(=O)c2ccc(-c3ccccc3S(N)(=O)=O)cc2)c(C(=O)Nc2ccc(Br)cn2)c1 |  |
| 5.3 |  | O=C(Nc1ccc(Cl)cc1C(=O)Nc1ccc(Cl)cn1)c1ccc(-c2cccc(N3CCCC3)c2)cc1 |  |
| 0.4 | > 5 | O=C(Nc1ccc(Cl)cc1C(=O)Nc1ccc(Cl)cn1)c1ccc(-c2ccccc2N2CCC(C(=O)O)CC2)cc1 | Ki (Coagulation factor X [3]): 0.012 nM |
| 2.8 |  | O=C(Nc1ccc(Cl)cc1C(=O)Nc1ccc(Cl)cn1)c1ccc(-c2ccccc2N2CCCCC2)cc1 |  |
| 1.2 |  | NC(N)=NCc1ccccc1-c1ccc(C(=O)Nc2ccc(Cl)cc2C(=O)Nc2ccc(Cl)cn2)cc1 | bioavailability [4]: < 1%; Ki (Coagulation factor X [3]): 0.3 nM |
| 1.9 |  | Nc1cccc(-c2ccc(C(=O)Nc3ccc(Cl)cc3C(=O)Nc3ccc(Cl)cn3)cc2)c1 |  |
| 1.8 |  | O=C(Nc1ccc(Cl)cc1C(=O)Nc1ccc(Cl)cn1)c1ccc(-c2cccc(N3CCC(C(=O)O)CC3)c2)cc1 |  |
| 128 |  | NS(=O)(=O)c1ccccc1-c1ccc(C(=O)Nc2ccc(-n3ccnc3)cc2C(=O)Nc2ccc(Br)cn2)cc1 |  |
| 4.4 | > 5 | CC(=N)NCc1cccc(-c2ccc(C(=O)Nc3ccc(Cl)cc3C(=O)Nc3ccc(Cl)cn3)cc2)c1 | Ki (Coagulation factor X [3]): 1.8 nM |
| 5.6 | > 5 | O=C(Nc1ccc(Cl)cc1C(=O)Nc1ccc(Cl)cn1)c1ccc(-c2ccccc2N2CCCNCC2)cc1 | Ki (Coagulation factor X [3]): 1.8 nM |
| 60 |  | CN(C)C(=N)c1ccc(-c2ccc(C(=O)Nc3ccc(Cl)cc3C(=O)Nc3ccc(Cl)cn3)cc2)cc1 |  |
| 39 |  | O=C(Nc1ccc(Cl)cc1C(=O)Nc1ccc(Cl)cn1)c1ccc(-c2cccc(N3CCNCC3)c2)cc1 |  |
| 48 | > 5 | NS(=O)(=O)c1ccccc1-c1ccc(C(=O)Nc2ncccc2C(=O)Nc2ccc(Cl)cn2)cc1 |  |
| 66 |  | N=C(N)c1ccc(-c2ccc(C(=O)Nc3ccc(Cl)cc3C(=O)Nc3ccc(Cl)cn3)cc2)cc1 |  |
| 4.1 | > 5 | O=C(Nc1ccc(Cl)cc1C(=O)Nc1ccc(Cl)cn1)c1ccc(-c2ccccc2N2CCNCC2)cc1 | Ki (Coagulation factor X [3]): 1 nM |
| 0.9 | > 5 | CN(C)c1ccccc1-c1ccc(C(=O)Nc2ccc(Cl)cc2C(=O)Nc2ccc(Cl)cn2)cc1 | bioavailability [4]: 100%; Ki (Coagulation factor X [3]): 0.1 nM |
| 23 | 4.9 | NS(=O)(=O)c1ccccc1-c1ccc(C(=O)Nc2cnccc2C(=O)Nc2ccc(Cl)cn2)cc1 |  |
